Source: ChEMBL document CHEMBL1157807, “NO-releasing esters show carbonic anhydrase inhibitory action against human isoforms I and II” (Bioorg Med Chem, 2010)

target: T1, Carbonic anhydrase 1 (Homo sapiens, UniProt P00915); test: Noncompetitive inhibition of human carbonic anhydrase 1 esterase activity by Lineweaver-Burke plot analysis; conditions: not given
In short: (§1)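 Erythrocyte-purified human isozyme in the 4-nitrophenylacetate esterase assay, read at 348 nm over 3 min at 25 °C in Tris–SO4 pH 7.4. Three inhibitor concentrations are each tested against five substrate concentrations (0.15–0.75 mM). Ki and inhibition mode are taken from Lineweaver–Burk plots.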

T1 sequence (P00915 whole entry): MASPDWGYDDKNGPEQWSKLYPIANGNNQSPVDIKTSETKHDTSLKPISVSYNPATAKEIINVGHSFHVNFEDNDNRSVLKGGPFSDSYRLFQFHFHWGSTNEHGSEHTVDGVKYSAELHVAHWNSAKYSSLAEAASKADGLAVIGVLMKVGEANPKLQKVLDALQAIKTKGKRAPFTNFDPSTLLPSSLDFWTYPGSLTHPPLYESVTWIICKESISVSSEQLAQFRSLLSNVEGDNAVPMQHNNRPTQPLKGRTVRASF

Compared with O=[N+]([O-])O[C@H]1CC/C=C\CC[C@@H]1O (racemic), O=[N+]([O-])O[C@H]1CCCC[C@@H]1O is 5.3-fold higher in Ki: 41800 µM for the first, 221000 µM for the second.

First: O=[N+]([O-])O[C@H]1CC=CC[C@@H]1O (racemic)
Second: O=[N+]([O-])O[C@H]1CCCCCC[C@@H]1O
The Ki of the first is 6.1-fold higher: 274000 µM for the first, 45200 µM for the second.

O=[N+]([O-])O[C@@H]1CC[C@H](Br)[C@@H]2CC[C@H]1O2 gave a Ki of 22500 µM.

target: T1, Carbonic anhydrase 1; test: Uncompetitive inhibition of human carbonic anhydrase 1 esterase activity by Lineweaver-Burke plot analysis; conditions: not given; in short: as §1

Compound O=[N+]([O-])O[C@@H](CO)c1ccccc1 (single isomer, unassigned) has a Ki of 288000 µM.

target: T2, Carbonic anhydrase 2 (Homo sapiens, UniProt P00918); test: Competitive inhibition of human carbonic anhydrase 2 esterase activity by Lineweaver-Burke plot analysis; conditions: not given; in short: as §1

O=[N+]([O-])O[C@@H]1CC2CCC1[C@@H]2O (stereo partly drawn) and O=[N+]([O-])O[C@H]1CC2CCC1[C@@H]2O (stereo partly drawn) are within 1.5-fold of each other in Ki: 121 µM for the first, 133 µM for the second.

O=[N+]([O-])O[C@@H]1CC2c3ccccc3C1[C@@H]2O (stereo partly drawn) was tested, and the Ki was 196 µM.

target: T1, Carbonic anhydrase 1; test: Competitive inhibition of human carbonic anhydrase 1 esterase activity by Lineweaver-Burke plot analysis; conditions: not given; in short: as §1

O=[N+]([O-])O[C@@H]1CC2CCC1[C@@H]2O (stereo partly drawn) and O=[N+]([O-])O[C@H]1CC2CCC1[C@@H]2O (stereo partly drawn) are within 1.5-fold of each other in Ki: 13600 µM for the first, 17200 µM for the second.

For O=[N+]([O-])O[C@@H]1CC2c3ccccc3C1[C@@H]2O (stereo partly drawn), the Ki was 18700 µM.

target: T2, Carbonic anhydrase 2; test: Inhibition of human carbonic anhydrase 2 esterase activity by spectrophotometry; conditions: read-out: I50
In short: (§2)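 Enzyme purified from human erythrocytes. Esterase activity is followed as 4-nitrophenylacetate conversion to 4-nitrophenylate by absorbance at 348 nm over 3 min at 25 °C, in Tris–SO4 buffer pH 7.4. A reference cuvette lacks enzyme. Each inhibitor concentration is run in triplicate, with uninhibited control activity set to 100%. IC50 is read from %activity vs [inhibitor] plots.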

Compared with O=[N+]([O-])O[C@H]1CC/C=C\CC[C@@H]1O (racemic), O=[N+]([O-])O[C@H]1CCCC[C@@H]1O is 2.3-fold higher in IC50: 243 µM for the first, 560 µM for the second. The first is the more potent here.

First: O=[N+]([O-])O[C@H]1CC=CC[C@@H]1O (racemic)
Second: O=[N+]([O-])O[C@H]1CCCCCC[C@@H]1O
The IC50 of the first is 4.4-fold higher: 790 µM for the first, 181 µM for the second.

O=[N+]([O-])O[C@@H]1CC2CCC1[C@@H]2O (stereo partly drawn) and O=[N+]([O-])O[C@H]1CC2CCC1[C@@H]2O (stereo partly drawn) are within 1.5-fold of each other in IC50: 65.1 µM for the first, 73.1 µM for the second.

Compared with O=[N+]([O-])O[C@@H]1CC2c3ccccc3C1[C@@H]2O (stereo partly drawn), O=[N+]([O-])O[C@@H](CO)c1ccccc1 (single isomer, unassigned) is 6.4-fold higher in IC50: 98.1 µM for the first, 632 µM for the second. The first is the more potent here.

With O=[N+]([O-])O[C@@H]1CC[C@H](Br)[C@@H]2CC[C@H]1O2 the IC50 was 110 µM.

target: T2, Carbonic anhydrase 2; test: Noncompetitive inhibition of human carbonic anhydrase 2 esterase activity by Lineweaver-Burke plot analysis; conditions: not given; in short: as §1

Going from O=[N+]([O-])O[C@H]1CC/C=C\CC[C@@H]1O (racemic) to O=[N+]([O-])O[C@H]1CCCC[C@@H]1O, the Ki rises from 541 µM to 986 µM (1.8-fold). The first binds more tightly here.

Compared with O=[N+]([O-])O[C@H]1CC=CC[C@@H]1O (racemic), O=[N+]([O-])O[C@H]1CCCCCC[C@@H]1O is 5.1-fold lower in Ki: 1370 µM for the first, 267 µM for the second.

O=[N+]([O-])O[C@@H](CO)c1ccccc1 (single isomer, unassigned) gave a Ki of 1140 µM.

target: T1, Carbonic anhydrase 1; test: Inhibition of human carbonic anhydrase 1 esterase activity by spectrophotometry; conditions: read-out: I50; in short: as §2

O=[N+]([O-])O[C@H]1CC/C=C\CC[C@@H]1O (racemic) and O=[N+]([O-])O[C@H]1CCCCCC[C@@H]1O are within 1.5-fold of each other in IC50: 21000 µM for the first, 23000 µM for the second.

O=[N+]([O-])O[C@@H]1CC2CCC1[C@@H]2O (stereo partly drawn) and O=[N+]([O-])O[C@H]1CC2CCC1[C@@H]2O (stereo partly drawn) are within 1.5-fold of each other in IC50: 7130 µM for the first, 9100 µM for the second.

O=[N+]([O-])O[C@@H]1CC2c3ccccc3C1[C@@H]2O (stereo partly drawn) and O=[N+]([O-])O[C@@H]1CC[C@H](Br)[C@@H]2CC[C@H]1O2 are within 1.5-fold of each other in IC50: 10200 µM for the first, 12100 µM for the second.

target: T2, Carbonic anhydrase 2; test: Uncompetitive inhibition of human carbonic anhydrase 2 esterase activity by Lineweaver-Burke plot analysis; conditions: not given; in short: as §1

O=[N+]([O-])O[C@@H]1CC[C@H](Br)[C@@H]2CC[C@H]1O2 showed a Ki of 223 µM.
